In ChEMBL document CHEMBL1139478, “Piperazinobenzopyranones and phenalkylaminobenzopyranones: potent inhibitors of breast cancer resistance protein (ABCG2)” (J Med Chem, 2005):

Columns and labels:
[1] = Cytotoxicity against mitoxantrone-sensitive human HCT116 cells at 10 uM assessed as viable cells after 48 hrs; type: cell-based, HCT-116; details: read-out: Activity
Procedure, shortened: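 HCT116/S cells exposed to compound at 10, 1 and 0.1 μM; cell cycle distribution (G0/G1, S, G2/M) and viability by flow cytometry after trypsin/spermine detergent buffer 10 min room temperature, trypsin inhibitor plus ribonuclease A 10 min, then PI 10 min, read immediately.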

[2] = target: T1, Broad substrate specificity ATP-binding cassette transporter ABCG2 (Homo sapiens, UniProt Q9UNQ0); assay: Inhibition of BCRP expressed in mitoxantrone-resistant human HCT116 cells assessed as increase in mitoxantrone accumulation at 10 uM after 15 mins; type: cell-based; details: hct-116, 0.25 h
T1 sequence (Q9UNQ0 whole entry): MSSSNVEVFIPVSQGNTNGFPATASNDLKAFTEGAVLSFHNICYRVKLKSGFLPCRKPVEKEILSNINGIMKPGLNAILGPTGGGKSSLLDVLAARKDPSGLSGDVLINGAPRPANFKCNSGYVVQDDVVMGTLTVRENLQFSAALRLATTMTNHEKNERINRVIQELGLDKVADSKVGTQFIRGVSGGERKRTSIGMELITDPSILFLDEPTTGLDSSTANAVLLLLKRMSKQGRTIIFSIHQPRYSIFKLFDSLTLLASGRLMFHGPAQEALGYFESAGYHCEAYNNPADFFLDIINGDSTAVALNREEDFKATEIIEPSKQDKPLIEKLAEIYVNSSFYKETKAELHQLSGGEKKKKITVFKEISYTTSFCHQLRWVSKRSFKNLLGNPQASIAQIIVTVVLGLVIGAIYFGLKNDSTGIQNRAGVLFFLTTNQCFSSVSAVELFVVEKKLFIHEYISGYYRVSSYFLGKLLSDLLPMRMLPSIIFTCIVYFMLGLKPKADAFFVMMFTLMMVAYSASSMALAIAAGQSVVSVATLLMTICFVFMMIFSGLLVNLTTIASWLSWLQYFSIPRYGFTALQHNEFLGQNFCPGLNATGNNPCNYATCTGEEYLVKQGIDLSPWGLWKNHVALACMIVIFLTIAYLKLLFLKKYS
Procedure, shortened: (§1)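 HCT116/R cells from ~90% confluent flasks, trypsinized, washed and resuspended at 10^6 cells/mL in serum-free RPMI. Preincubated 15 min at 37 °C with modulator (10 to 0.1 μM final, from 10 mM DMSO stock), then 3 μM mitoxantrone added for 30 min. Stopped with ice-cold PBS, washed; intracellular mitoxantrone by flow cytometry (488 nm excitation, 670 nm band-pass), mean fluorescence intensity in arbitrary units.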

[3] = target: T1, Broad substrate specificity ATP-binding cassette transporter ABCG2; assay: Inhibition of BCRP expressed in mitoxantrone-resistant human HCT116 cells assessed as increase in mitoxantrone accumulation at 1 uM after 15 mins; type: cell-based; details: hct-116, 0.25 h; procedure, shortened: as §1
HCT-116 [4] = assay: Potentiation of mitoxantrone-induced cytotoxicity in mitoxantrone-resistant human HCT116 cells at 10 uM assessed as apoptotic cells after 48 hrs by flow cytometry; type: cell-based; details: hct-116, 48 h
Procedure, shortened: (§2)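 After 24 h attachment, HCT116/R medium replaced with fresh medium holding 1 μM mitoxantrone plus modulator (10, 1, 0.1 μM); 48 h at 37 °C, PBS washes. Dead cells by propidium iodide uptake (2 μg/mL) in unfixed cells, FSC/FL2 flow cytometry; apoptosis by annexin V-FITC/PI staining, 10 min room temperature, flow cytometry; viable, apoptotic and dead percentages reported.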

HCT-116 [5] = assay: Potentiation of mitoxantrone-induced cytotoxicity in mitoxantrone-resistant human HCT116 cells at 10 uM assessed as dead cells after 48 hrs by flow cytometry; type: cell-based; details: hct-116, 48 h; procedure, shortened: as §2

| SMILES | Fluorescence intensity [2] | further results |
| --- | --- | --- |
| CC(C)(C)OC(=O)N1CCN(C(=O)c2cc(=O)c3c(O)cccc3o2)CC1 | 179 a.u. | viability at 48 h, 10 µM [1]: 60% |
| CCCCCN1CCN(C(=O)c2cc(=O)c3c(O)cccc3o2)CC1 | 225 a.u. |  |
| O=C(c1cc(=O)c2c(O)cccc2o1)N1CCN(CCO)CC1 | 72 a.u. |  |
| O=C(c1cc(=O)c2c(O)cccc2o1)N1CCN(CC2CCCCC2)CC1 | 92 a.u. |  |
| COc1ccc(CCNC(=O)c2cc(=O)c3c(O)cccc3o2)cc1OC | 315 a.u. | Activity [3]: Active; viability at 48 h, 10 µM [1]: 60% |
| COc1ccc(CNC(=O)c2cc(=O)c3c(O)cccc3o2)cc1OC | 197 a.u. |  |
| CCCCN1CCN(C(=O)c2cc(=O)c3c(O)cccc3o2)CC1 | 223 a.u. | Activity (HCT-116 [4]): 27%; viability at 48 h, 10 µM [1]: 60%; Activity (HCT-116 [5]): 22% |
| CC(C)CN1CCN(C(=O)c2cc(=O)c3c(O)cccc3o2)CC1 | 92 a.u. |  |
| O=C(c1cc(=O)c2c(O)cccc2o1)N1CCNCC1 | 86 a.u. |  |
| CCCN1CCN(C(=O)c2cc(=O)c3c(O)cccc3o2)CC1 | 104 a.u. |  |
| COc1ccc(CCNC(=O)c2cc(=O)c3c(O)cccc3o2)cc1 | 320 a.u. | Activity [3]: Active; Activity (HCT-116 [4]): 42%; Activity (HCT-116 [5]): 8% |
| O=C(NCCc1ccccc1)c1cc(=O)c2c(O)cccc2o1 | 282 a.u. | viability at 48 h, 10 µM [1]: 60% |
| CC(=O)N1CCN(C(=O)c2cc(=O)c3c(O)cccc3o2)CC1 | 112 a.u. |  |
| CCN1CCN(C(=O)c2cc(=O)c3c(O)cccc3o2)CC1 | 108 a.u. |  |
| COc1ccc2c3c([nH]c2c1)[C@H](C=C(C)C)N1C(=O)[C@@H]2CCCN2C(=O)[C@@H]1C3 [FUMITREMORGIN] | 315 a.u. |  |
| Cc1ccc(NC(=O)c2ccc(CN3CCN(C)CC3)cc2)cc1Nc1nccc(-c2cccnc2)n1 [IMATINIB] | 334 a.u. |  |
